Results as given in ChEMBL document CHEMBL1275452, “Epidemiological cutoffs and cross-resistance to azole drugs in Aspergillus fumigatus” (2008).
In brackets after ≈: the same amount, converted by molar mass.

Tests used:
Assay type in all cases: functional
Aspergillus fumigatus [1] = test: Antimicrobial activity against azole-resistant Aspergillus fumigatus harboring G54V, G54E, G54R and G54W mutation in cyp51A gene after 48 hrs by microdilution method
Outline: (§1)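 EUCAST broth microdilution in RPMI 1640 supplemented to 2% glucose. Inoculum 2 × 105 to 5 × 10^5 CFU/ml, spores counted in a hematocytometer. MIC read at 48 h as the concentration giving complete inhibition of visual growth. Strains with itraconazole MICs of ≥8 mg/liter were tested at least twice on different days (2 to 11 times). Values are geometric means of MICs. QC strain ATCC 204305 was included.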

Aspergillus fumigatus [2] = test: Antimicrobial activity against azole-resistant Aspergillus fumigatus harboring Tandem repeat-L98H (TR) mutation in cyp51A gene after 48 hrs by microdilution method; outline: as §1
Aspergillus fumigatus [3] = test: Antimicrobial activity against azole-resistant Aspergillus fumigatus harboring M220V, M220K, M220T and M220I mutation in cyp51A gene after 48 hrs by microdilution method; outline: as §1
Aspergillus fumigatus [4] = test: Antimicrobial activity against azole-susceptible Aspergillus fumigatus after 48 hrs by microdilution method
Outline: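 EUCAST broth microdilution on clinical isolates, RPMI 1640 with glucose to 2%. Inoculum 2 × 105 to 5 × 10^5 CFU/ml, counted as spores in a hematocytometer. MIC read at 48 h as the lowest concentration giving complete inhibition of visual growth. Strains with itraconazole MIC ≤1 mg/liter tested once, some at least twice. Values summarised as geometric means; QC strain ATCC 204305 run alongside.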

Row | SMILES | MIC (Aspergillus fumigatus [1]) | MIC (Aspergillus fumigatus [2]) | MIC (Aspergillus fumigatus [3]) | MIC (Aspergillus fumigatus [4]) | MIC90 (Aspergillus fumigatus [4])
1 | CCC(C)n1ncn(-c2ccc(N3CCN(c4ccc(OCC5COC(Cn6cncn6)(c6ccc(Cl)cc6Cl)O5)cc4)CC3)cc2)c1=O (stereo not given) [ITRACONAZOLE] | 16 µg/mL (≈ 22.7 µM) | 16 µg/mL (≈ 22.7 µM) | 16 µg/mL (≈ 22.7 µM) | 0.32 µg/mL (≈ 0.453 µM) | 0.5 µg/mL (≈ 0.709 µM)
2 | CC[C@@H]([C@H](C)O)n1ncn(-c2ccc(N3CCN(c4ccc(OC[C@@H]5CO[C@@](Cn6cncn6)(c6ccc(F)cc6F)C5)cc4)CC3)cc2)c1=O [POSACONAZOLE] | 1.6 µg/mL (≈ 2.28 µM) | 0.68 µg/mL (≈ 0.97 µM) | 0.65 µg/mL (≈ 0.928 µM) | 0.08 µg/mL (≈ 0.114 µM) | 0.125 µg/mL (≈ 0.178 µM)
3 | C[C@@H](c1nc(-c2ccc(C#N)cc2)cs1)[C@](O)(Cn1cncn1)c1ccc(F)cc1F [RAVUCONAZOLE] | 0.32 µg/mL (≈ 0.731 µM) | 6.8 µg/mL (≈ 15.5 µM) | 1.85 µg/mL (≈ 4.23 µM) | 0.6 µg/mL (≈ 1.37 µM) | 1 µg/mL (≈ 2.29 µM)
4 | C[C@@H](c1ncncc1F)[C@](O)(Cn1cncn1)c1ccc(F)cc1F [VORICONAZOLE] | 0.42 µg/mL (≈ 1.2 µM) | 3.7 µg/mL (≈ 10.6 µM) | 1 µg/mL (≈ 2.86 µM) | 0.53 µg/mL (≈ 1.52 µM) | 1 µg/mL (≈ 2.86 µM)
